According to the M2OR odorant receptor database:

Assays:
Details in all cases: stereoisomer not certain
OR51E1 (Homo sapiens) [1] = biological target: T1, OR51E1 (Homo sapiens) (UniProt Q8TCB6)
T1 sequence (whole entry): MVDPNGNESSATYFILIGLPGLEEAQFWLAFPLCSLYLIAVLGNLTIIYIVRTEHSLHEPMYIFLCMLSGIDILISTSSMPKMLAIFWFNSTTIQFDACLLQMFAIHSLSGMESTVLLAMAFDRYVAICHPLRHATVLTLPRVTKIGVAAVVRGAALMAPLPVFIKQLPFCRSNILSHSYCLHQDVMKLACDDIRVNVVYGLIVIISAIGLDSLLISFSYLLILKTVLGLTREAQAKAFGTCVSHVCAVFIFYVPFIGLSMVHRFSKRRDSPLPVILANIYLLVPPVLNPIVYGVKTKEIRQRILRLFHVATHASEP
Outline: (§1)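 Assay methods differ from source to source, frequently being transient luciferase assays in mammalian cell lines. For each receptor–molecule pair, the label responsive (active) applies when the original authors judged the measured signal statistically different from baseline, and non-responsive (inactive) applies otherwise.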

OR51D1 (Homo sapiens) = biological target: T2, OR51D1 (Homo sapiens) (UniProt Q8NGF3)
T2 sequence (whole entry): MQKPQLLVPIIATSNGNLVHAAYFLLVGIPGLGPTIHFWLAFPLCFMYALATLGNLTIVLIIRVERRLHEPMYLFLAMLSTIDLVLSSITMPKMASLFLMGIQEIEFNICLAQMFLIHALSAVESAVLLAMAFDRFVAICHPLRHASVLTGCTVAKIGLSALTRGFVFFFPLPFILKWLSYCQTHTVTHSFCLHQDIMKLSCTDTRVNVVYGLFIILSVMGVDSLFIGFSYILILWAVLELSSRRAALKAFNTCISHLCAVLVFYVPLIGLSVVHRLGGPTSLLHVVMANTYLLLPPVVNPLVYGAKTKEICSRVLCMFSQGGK
Outline: as §1

OR51E1 (Homo sapiens) [2] = biological target: T3, OR51E1 (Homo sapiens) (UniProt Q8TCB6); remark: listed apart in the source
T3 sequence (whole entry): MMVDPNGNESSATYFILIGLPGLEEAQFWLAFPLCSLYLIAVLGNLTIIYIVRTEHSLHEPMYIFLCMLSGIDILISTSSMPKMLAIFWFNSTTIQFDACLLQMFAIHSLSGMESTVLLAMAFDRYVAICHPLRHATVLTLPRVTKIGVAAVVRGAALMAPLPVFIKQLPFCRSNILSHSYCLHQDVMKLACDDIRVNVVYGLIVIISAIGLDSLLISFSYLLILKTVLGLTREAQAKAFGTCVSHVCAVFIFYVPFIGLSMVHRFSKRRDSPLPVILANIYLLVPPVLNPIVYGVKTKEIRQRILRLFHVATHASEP
Outline: as §1

OR51E2 (Homo sapiens) = biological target: T4, OR51E2 (Homo sapiens) (UniProt Q9H255)
T4 sequence (whole entry): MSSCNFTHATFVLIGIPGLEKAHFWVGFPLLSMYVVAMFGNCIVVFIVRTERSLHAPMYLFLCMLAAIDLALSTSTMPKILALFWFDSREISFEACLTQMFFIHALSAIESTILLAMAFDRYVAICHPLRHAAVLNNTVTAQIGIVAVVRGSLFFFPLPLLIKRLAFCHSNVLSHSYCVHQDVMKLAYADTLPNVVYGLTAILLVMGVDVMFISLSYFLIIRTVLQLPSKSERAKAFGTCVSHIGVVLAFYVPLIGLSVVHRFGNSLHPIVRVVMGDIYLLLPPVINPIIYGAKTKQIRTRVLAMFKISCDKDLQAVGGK
Outline: as §1

OR51F2 (Homo sapiens) = biological target: T5, OR51F2 (Homo sapiens) (UniProt Q8NH61)
T5 sequence (whole entry): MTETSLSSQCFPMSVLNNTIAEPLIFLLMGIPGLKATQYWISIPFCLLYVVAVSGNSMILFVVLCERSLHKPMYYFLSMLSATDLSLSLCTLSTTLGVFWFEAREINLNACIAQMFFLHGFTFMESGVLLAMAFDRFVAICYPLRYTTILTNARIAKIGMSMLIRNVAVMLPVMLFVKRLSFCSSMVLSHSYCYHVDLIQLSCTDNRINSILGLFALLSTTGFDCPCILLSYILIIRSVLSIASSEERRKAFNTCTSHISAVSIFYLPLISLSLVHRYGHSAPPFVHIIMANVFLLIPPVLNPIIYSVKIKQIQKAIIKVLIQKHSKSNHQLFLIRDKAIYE
Outline: as §1

OR51G1 (Homo sapiens) = biological target: T6, OR51G1 (Homo sapiens) (UniProt Q8NGK1)
T6 sequence (whole entry): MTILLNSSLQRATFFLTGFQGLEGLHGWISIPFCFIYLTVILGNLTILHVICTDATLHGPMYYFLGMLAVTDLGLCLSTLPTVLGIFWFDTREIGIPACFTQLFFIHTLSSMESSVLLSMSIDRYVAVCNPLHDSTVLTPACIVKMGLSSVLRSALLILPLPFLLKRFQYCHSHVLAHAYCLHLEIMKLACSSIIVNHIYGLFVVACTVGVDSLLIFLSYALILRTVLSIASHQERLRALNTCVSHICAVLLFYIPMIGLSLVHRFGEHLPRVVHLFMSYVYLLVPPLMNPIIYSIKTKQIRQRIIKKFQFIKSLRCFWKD
Outline: as §1

OR51G2 (Homo sapiens) = biological target: T7, OR51G2 (Homo sapiens) (UniProt Q8NGK0)
T7 sequence (whole entry): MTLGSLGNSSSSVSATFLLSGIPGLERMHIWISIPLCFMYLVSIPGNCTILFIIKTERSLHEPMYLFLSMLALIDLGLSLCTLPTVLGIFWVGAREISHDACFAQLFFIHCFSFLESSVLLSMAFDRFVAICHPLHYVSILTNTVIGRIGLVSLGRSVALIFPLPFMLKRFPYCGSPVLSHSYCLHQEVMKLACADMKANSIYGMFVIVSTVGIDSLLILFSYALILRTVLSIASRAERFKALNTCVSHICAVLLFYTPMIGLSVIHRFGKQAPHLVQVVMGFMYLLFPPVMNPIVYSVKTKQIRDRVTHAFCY
Outline: as §1

OR51I1 (Homo sapiens) = biological target: T8, OR51I1 (Homo sapiens) (UniProt Q9H343)
T8 sequence (whole entry): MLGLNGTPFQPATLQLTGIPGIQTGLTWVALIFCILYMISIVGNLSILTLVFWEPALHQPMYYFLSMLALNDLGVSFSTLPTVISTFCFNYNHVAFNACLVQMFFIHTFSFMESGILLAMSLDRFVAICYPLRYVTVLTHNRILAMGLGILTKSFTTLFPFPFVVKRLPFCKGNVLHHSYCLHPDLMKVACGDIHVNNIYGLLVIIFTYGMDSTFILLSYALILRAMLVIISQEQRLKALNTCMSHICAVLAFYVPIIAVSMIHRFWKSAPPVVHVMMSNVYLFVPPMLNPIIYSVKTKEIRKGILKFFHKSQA
Outline: as §1

OR51I2 (Homo sapiens) = biological target: T9, OR51I2 (Homo sapiens) (UniProt Q9H344)
T9 sequence (whole entry): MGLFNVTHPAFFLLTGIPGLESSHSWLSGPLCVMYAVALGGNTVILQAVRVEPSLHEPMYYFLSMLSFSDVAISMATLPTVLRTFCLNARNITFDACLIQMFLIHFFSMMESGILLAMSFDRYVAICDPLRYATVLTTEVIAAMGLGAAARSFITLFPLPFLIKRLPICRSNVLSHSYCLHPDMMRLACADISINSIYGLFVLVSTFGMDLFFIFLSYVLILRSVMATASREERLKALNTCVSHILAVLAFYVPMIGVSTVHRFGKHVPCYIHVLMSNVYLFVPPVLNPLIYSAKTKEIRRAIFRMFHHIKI
Outline: as §1

OR51J1 (Homo sapiens) = biological target: T10, OR51J1 (Homo sapiens) (UniProt Q9H342)
T10 sequence (whole entry): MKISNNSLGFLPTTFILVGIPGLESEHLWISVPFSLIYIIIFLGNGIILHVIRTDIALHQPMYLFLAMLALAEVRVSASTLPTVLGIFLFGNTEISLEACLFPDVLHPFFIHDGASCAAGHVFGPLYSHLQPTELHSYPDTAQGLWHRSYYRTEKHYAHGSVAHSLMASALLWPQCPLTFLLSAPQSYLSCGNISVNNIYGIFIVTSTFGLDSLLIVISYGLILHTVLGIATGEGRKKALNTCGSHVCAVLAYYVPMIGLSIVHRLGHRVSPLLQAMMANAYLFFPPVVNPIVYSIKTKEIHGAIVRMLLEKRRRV
Outline: as §1

OR51L1 (Homo sapiens) = biological target: T11, OR51L1 (Homo sapiens) (UniProt Q8NGJ5)
T11 sequence (whole entry): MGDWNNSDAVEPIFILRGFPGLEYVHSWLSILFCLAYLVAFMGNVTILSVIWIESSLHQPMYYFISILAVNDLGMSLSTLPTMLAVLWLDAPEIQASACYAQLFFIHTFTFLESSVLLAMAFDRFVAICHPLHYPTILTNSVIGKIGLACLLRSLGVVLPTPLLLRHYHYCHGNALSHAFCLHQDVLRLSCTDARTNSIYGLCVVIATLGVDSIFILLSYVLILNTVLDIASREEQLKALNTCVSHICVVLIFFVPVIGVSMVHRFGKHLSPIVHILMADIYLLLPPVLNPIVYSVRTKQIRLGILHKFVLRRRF
Outline: as §1

OR51M1 (Homo sapiens) = biological target: T12, OR51M1 (Homo sapiens) (UniProt Q9H341)
T12 sequence (whole entry): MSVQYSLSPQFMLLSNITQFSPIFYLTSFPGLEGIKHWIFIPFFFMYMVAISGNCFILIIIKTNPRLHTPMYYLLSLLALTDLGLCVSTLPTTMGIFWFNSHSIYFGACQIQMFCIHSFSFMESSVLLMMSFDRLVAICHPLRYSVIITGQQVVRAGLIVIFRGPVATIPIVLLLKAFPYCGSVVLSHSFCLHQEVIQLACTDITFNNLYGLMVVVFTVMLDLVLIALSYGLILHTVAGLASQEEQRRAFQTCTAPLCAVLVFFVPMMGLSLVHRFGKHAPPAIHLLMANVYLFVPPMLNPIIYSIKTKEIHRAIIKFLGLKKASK
Outline: as §1

OR51Q1 (Homo sapiens) = biological target: T13, OR51Q1 (Homo sapiens) (UniProt Q8NH59)
T13 sequence (whole entry): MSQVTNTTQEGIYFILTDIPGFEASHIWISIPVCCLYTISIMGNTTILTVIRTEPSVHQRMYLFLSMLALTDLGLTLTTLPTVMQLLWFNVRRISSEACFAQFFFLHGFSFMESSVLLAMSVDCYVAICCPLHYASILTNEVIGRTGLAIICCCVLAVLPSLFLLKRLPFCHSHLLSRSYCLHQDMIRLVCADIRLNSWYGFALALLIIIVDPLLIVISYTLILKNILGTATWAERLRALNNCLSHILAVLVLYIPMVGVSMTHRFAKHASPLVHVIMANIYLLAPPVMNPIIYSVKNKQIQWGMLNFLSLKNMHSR
Outline: as §1

OR51S1 (Homo sapiens) = biological target: T14, OR51S1 (Homo sapiens) (UniProt Q8NGJ8)
T14 sequence (whole entry): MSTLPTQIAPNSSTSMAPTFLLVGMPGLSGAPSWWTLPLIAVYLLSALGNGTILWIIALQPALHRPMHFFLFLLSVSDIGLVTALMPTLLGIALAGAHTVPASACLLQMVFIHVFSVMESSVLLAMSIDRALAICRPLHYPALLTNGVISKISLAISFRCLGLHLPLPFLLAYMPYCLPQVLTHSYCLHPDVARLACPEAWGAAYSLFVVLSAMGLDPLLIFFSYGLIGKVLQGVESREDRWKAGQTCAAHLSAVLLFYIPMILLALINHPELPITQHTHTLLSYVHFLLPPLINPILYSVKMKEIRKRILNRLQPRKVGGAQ
Outline: as §1

OR51V1 (Homo sapiens) = biological target: T15, OR51V1 (Homo sapiens) (UniProt Q9H2C8)
T15 sequence (whole entry): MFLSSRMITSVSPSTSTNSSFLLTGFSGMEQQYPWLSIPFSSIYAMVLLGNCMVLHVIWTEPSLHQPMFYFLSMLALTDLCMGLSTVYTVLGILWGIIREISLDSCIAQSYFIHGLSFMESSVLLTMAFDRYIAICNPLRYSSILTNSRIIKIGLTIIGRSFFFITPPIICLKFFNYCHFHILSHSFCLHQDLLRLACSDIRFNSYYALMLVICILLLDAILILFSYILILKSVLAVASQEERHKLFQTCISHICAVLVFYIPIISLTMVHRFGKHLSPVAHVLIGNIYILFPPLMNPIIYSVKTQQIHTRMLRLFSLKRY
Outline: as §1

OR52A1 (Homo sapiens) = biological target: T16, OR52A1 (Homo sapiens) (UniProt Q9UKL2)
T16 sequence (whole entry): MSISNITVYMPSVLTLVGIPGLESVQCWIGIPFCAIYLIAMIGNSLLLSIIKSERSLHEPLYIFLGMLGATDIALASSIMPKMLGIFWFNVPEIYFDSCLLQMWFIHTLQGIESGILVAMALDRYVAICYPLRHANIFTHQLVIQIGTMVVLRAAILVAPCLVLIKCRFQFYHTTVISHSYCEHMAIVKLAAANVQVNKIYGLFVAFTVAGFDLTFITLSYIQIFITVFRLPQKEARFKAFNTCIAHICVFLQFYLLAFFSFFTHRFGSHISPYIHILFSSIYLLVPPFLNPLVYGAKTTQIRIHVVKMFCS
Outline: as §1

OR51F1 (Homo sapiens) = biological target: T17, OR51F1 (Homo sapiens) (UniProt A6NGY5)
T17 sequence (whole entry): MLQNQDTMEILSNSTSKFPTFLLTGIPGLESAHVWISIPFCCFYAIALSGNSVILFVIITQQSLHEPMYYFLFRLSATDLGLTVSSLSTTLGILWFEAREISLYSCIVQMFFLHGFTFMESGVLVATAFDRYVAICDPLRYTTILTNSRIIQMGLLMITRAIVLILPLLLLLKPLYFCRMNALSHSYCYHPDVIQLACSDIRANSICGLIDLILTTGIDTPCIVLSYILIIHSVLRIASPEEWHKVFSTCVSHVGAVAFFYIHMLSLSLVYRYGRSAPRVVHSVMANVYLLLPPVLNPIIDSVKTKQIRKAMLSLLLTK
Outline: as §1

OR51T1 (Homo sapiens) = biological target: T18, OR51T1 (Homo sapiens) (UniProt Q8NGJ9)
T18 sequence (whole entry): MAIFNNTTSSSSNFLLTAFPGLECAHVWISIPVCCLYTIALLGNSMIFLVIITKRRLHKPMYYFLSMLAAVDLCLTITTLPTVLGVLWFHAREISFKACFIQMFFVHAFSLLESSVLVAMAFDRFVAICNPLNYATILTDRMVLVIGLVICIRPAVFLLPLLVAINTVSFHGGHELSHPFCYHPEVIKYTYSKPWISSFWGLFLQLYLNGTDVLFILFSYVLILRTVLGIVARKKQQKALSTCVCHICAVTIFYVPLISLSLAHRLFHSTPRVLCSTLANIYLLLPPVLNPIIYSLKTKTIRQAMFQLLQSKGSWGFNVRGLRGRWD
Outline: as §1

Measured: odorant receptor agonist call

CCCCCCCCCCCCCC(=O)O
inactive: OR51E1 (Homo sapiens) [1]

CC1=C(O)C(=O)OC1C (stereo not drawn)
not listed: OR51E1 (Homo sapiens) [1] | OR51F1 (Homo sapiens) | OR51T1 (Homo sapiens)
inactive: all other assays above

CCCCCCC=CCCC=O
not listed: OR51E1 (Homo sapiens) [2]
inactive: all other assays above
